We go through 5 molecules from paper PMC5755971 (Journal of the American Chemical Society, 2017).

The subject of one data set is human CD22. To be noted: cited from earlier work.
Data set [1] relates to Daudi cells. Description: cytotoxicity assay for ligand-toxin conjugates. The data set is classed as cell-based. To be noted: read-out: EC50 (cytotoxicity), 72h, MTT.
The target of data set [2] is T1, hCD22 (Homo sapiens, UniProt P20273).
T1 sequence (P20273 20-847): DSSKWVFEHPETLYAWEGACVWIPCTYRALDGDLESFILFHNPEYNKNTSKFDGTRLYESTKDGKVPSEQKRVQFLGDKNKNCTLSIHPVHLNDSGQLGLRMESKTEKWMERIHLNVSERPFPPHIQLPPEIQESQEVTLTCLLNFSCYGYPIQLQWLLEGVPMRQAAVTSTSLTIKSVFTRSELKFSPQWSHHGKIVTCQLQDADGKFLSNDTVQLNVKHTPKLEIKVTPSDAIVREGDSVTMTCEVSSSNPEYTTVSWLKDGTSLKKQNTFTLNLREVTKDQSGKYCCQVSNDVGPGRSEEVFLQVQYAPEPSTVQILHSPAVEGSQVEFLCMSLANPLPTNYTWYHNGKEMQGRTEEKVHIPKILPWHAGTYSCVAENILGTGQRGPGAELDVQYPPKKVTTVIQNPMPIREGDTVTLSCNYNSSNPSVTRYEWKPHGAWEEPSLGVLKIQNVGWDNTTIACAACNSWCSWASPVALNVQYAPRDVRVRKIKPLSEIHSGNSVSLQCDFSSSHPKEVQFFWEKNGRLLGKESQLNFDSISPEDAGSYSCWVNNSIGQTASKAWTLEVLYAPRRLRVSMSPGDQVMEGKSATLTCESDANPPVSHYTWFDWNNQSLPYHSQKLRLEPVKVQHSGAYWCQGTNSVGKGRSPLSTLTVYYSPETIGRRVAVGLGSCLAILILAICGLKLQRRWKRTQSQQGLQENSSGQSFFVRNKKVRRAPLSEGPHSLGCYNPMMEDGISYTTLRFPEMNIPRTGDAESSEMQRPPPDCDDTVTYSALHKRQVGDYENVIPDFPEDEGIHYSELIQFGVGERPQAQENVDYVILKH
Description: flow cytometry competitive binding assay, Neu5Gc-PAA to hCD22-CHO cells. The gist of the method:
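Serial dilutions of sialoside ligands, quantified by periodate-resorcinol assay, mixed in cold HBSS/0.5% BSA with biotinylated Neu5Gcα2–6LacNAc-PAA (1 MDa, 1 μg/mL). ~10^6 hCD22-CHO cells added; 40 min, 4 °C, dark. Two washes, then streptavidin-PE (1:1000) for 30 min at 4 °C. Read by flow cytometry. Triplicate titrations; IC50 from curve fit, 0% = no polymer, 100% = polymer without competitor.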
(A flow cytometer gives signals particle by particle.)

Data set [3] relates to Daudi cells. Description: uptake of ligand-FITC conjugates by Daudi cells in pure mouse serum. As to conditions: 60 min, 37 °C. It counts as cell-based. The gist of the method: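 FITC-labelled ligand conjugates serially diluted and incubated with ~10^6 Daudi B cells in 100 uL pure mouse serum for 60 min at 37 °C. Cells washed twice in HBSS; uptake read by flow cytometry and curve-fitted.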

The target of data set [4] is T1, hCD22. As to conditions: equilibrium dialysis at 4° C; cited from earlier work. (In general: Equilibrium dialysis compares concentrations on both sides of a semipermeable membrane.)

Where a SMILES comes first, the peptide text is derived from it. [ ]: non-standard residue; d: D form. Dolaproine = CO[C@@H]([C@@H]1CCCN1)[C@@H](C)C(=O)O; Dil = CC[C@H](C)[C@H](NC)[C@@H](CC(=O)O)OC; NMeV = CN[C@H](C(=O)O)C(C)C

As for `CC(=O)NC1C(O)CC(O)(C(=O)O)OC1C(O)C(O)CNC(=O)c1ccc(-c2ccccc2)cc1` (stereo not shown) [1a, 9-N-biphenyl carboxamide-Neu5Ac], the “affinity for human CD22” value in the data set on human CD22 is on record as “low micromolar range”.

`O=C(CF)N[C@H]1[C@H]([C@H](O)[C@H](O)CNC(=O)c2cccc(Oc3ccccc3)c2)OC(O)(C(=O)O)C[C@@H]1O` (stereo partly shown) [1c, 9-N-m-phenoxybenzamide-Neu5FAc]: in the data set with human CD22, the “affinity for human CD22” value was “low micromolar range”.

A word on the EC50: it is the midpoint of the concentration-response curve. Regarding `CC[C@H](C)[C@@H]([C@@H](CC(=O)N1CCC[C@H]1[C@H](OC)[C@@H](C)C(=O)N[C@@H](Cc1ccccc1)C(=O)O)OC)N(C)C(=O)[C@@H](NC(=O)[C@@H](NC)C(C)C)C(C)C` [MMAF, monomethyl auristatin F] (H-[NMeV]V[Dil][Dolaproine]F-OH), the EC50 with Daudi cells [1] worked out at 0.2 µM.

Turning to `CC(=O)NC1C(NC(=O)C[C@H](NC(=O)[C@H](C)NC(=O)[C@@H](NC(=O)[C@@H](N)CCCCN)C(C)C)C(=O)N[C@@H](CCCCN)C(=O)N[C@H](C(=O)O)[C@@H](C)O)OC(CO)C(OC2OC(CO)C(OC3OC(COC4OC(CO)C(O)C(O)C4OC4OC(CO)C(OC5OC(COC6(C(=O)[O-])CC(O)C(NC(C)=O)C([C@H](O)[C@H](O)CO)O6)C(O)C(O)C5O)C(O)C4NC(C)=O)C(O)C(OC4OC(CO)C(O)C(O)C4OC4OC(CO)C(OC5OC(COC6(C(=O)[O-])CC(O)C(NC(C)=O)C([C@H](O)[C@H](O)CO)O6)C(O)C(O)C5O)C(O)C4NC(C)=O)C3O)C(O)C2NC(C)=O)C1O.[Na+].[Na+]` (stereo partly shown) [SGP], the “fold higher binding affinity for hCD22 compared to the monovalent ligand (6′SLN)” value at hCD22 [2] was “three-fold higher”. Further, in the data set with Daudi cells [3], the “binding/uptake by Daudi cells” value was “weak or no binding/uptake”.

What is called IC50 is the concentration needed to halve the response being measured. By Kd is commonly meant the equilibrium constant for the complex coming apart. Consider Neu5Acα2–6Galβ1–4GlcNAc [6′SLN], for which the IC50 at hCD22 [2] (competition with Neu5Gc-PAA, 40 min, 4 °C) is 62 µM. The Kd at hCD22 [4] is 32 µM.
